Assay results gathered from unrelated publications.
Each line is one published result; the experiments were not run side by side.
Cell line: MDA-MB-231
Observed: cell growth or viability

CC(C)(C)c1cnc(CSc2cnc(NC(=O)C3CCN(C(=O)CCCCCCCN4Cc5cc6c(cc5C4)C(=O)N(C4CCC(=O)NC4=O)C6=O)CC3)s2)o1 (centres unmarked)
IC50 (MTT): 0.0796 µM

C[C@H]1[C@H](C)CC[C@]2(C(=O)O)CC[C@]3(C)C(=CC[C@@H]4[C@@]5(C)CC[C@H](O)C(C)(C)[C@@H]5CC[C@]43C)[C@H]12
IC50 (thymidine uptake; 24 h): 13.1 µM

Cc1ccc(S(=O)(=O)n2cc(/C=N/NC(=O)c3cccc(Cl)c3)c3ccccc32)cc1
IC50 (MTT; 48 h): 25.1 µM

O=C(Nc1ccccc1)Nc1ccc(Oc2nc3ccccc3n3cnnc23)cc1
IC50 (MTT; 24 h): > 68 µM

Cc1ccc(S(=O)(=O)n2cc(/C=N/NC(=O)Cc3cc(F)cc(F)c3)c3ccccc32)cc1
IC50 (MTT; 48 h): 32.1 µM

Cc1sc2c(c1C)C(c1ccc(Cl)cc1)=N[C@@H](CC(=O)NCCCCNC(=O)COc1cccc3c1C(=O)N(C1CCC(=O)NC1=O)C3=O)c1nnc(C)n1-2 (some centres unmarked)
IC50 (CCK-8; 72 h): 1.14 µM

CC(C)CNC(=S)N/N=C/c1cccc2cc3ccccc3nc12
IC50 (MTT; 48 h): > 50 µM

Cc1ccc(S(=O)(=O)n2cc(/C=N/NC(=O)c3ccc(C(F)(F)F)cc3)c3ccccc32)cc1
IC50 (MTT; 48 h): 19.2 µM

C[C@H]1[C@H](C)CC[C@]2(C)CC[C@]3(C)C(=CC(=O)[C@@H]4[C@@]5(C)CC[C@@H](O)[C@](C)(C(=O)NCc6cn(-c7ccc(F)cc7)nn6)[C@@H]5CC[C@]43C)[C@H]12
IC50 (MTT; 24 h): 71.4 µM

S=C(N/N=C/c1cccc2cc3ccccc3nc12)Nc1ccccc1
IC50 (MTT; 48 h): > 50 µM

COc1ccccc1-n1cc(CNC(=O)[C@@]2(C)[C@H](O)CC[C@@]3(C)[C@H]2CC[C@]2(C)[C@@H]3C(=O)C[C@@H]3[C@@H]4[C@@H](C)[C@H](C)CC[C@]4(C)CC[C@]32C)nn1
IC50 (MTT; 24 h): 71.2 µM

Cc1cc(NS(=O)(=O)c2ccc(NC(=O)/C(C#N)=C/c3ccc(N4CCCC4)cc3)cc2)no1
IC50 (MTT; 48 h): 109 µM

COc1cccc(NC(=O)Nc2ccc(Oc3nc4ccccc4n4cnnc34)cc2)c1
IC50 (MTT; 24 h): 21.7 µM

O=C1Nc2ccccc2/C1=N/N=C/c1cccc([N+](=O)[O-])c1
IC50 (MTT; 48 h): 21.1 µg/mL

COc1cccc2c1C(=O)c1c(O)c3c(c(O)c1C2=O)C[C@@](O)(C(=O)CO)C[C@@H]3O[C@H]1C[C@H](N)[C@H](O)[C@H](C)O1
IC50 (MTT; 24 h): 6.08 µM

Cc1ccc(S(=O)(=O)n2cc(/C=N/NC(=O)c3ccccc3C)c3ccccc32)cc1
IC50 (MTT; 48 h): 27.2 µM

Cc1ccc(C(C)C)c(OC2=C(Cl)C(=O)c3ccccc3C2=O)c1
IC50 (MTT; 24 h): 60 µg/mL

COc1cccc2c1C(=O)c1c(O)c3c(c(O)c1C2=O)C[C@@](O)(C(=O)CO)C[C@@H]3O[C@H]1C[C@H](N)[C@H](O)[C@H](C)O1
IC50 (MTT; 48 h): 0.2 µM

CO[C@H]1[C@H](O[C@H]([C@H]2O[C@@H](n3ccc(=O)[nH]c3=O)[C@H](O)[C@@H]2O)[C@H](NCCCNC(=O)[C@@H](NC(=O)[C@@H](NC(=O)N[C@H](C(=O)O)C(C)C)[C@@H]2CCN=C(N)N2)[C@@H](OC(=O)CCCCCCCCCCCCN(O)C(=N)N)C(C)C)C(=O)O)O[C@H](CN)[C@H]1O
IC50 (WST-1): 0.98 µM

CC(=O)N1CCC(Nc2cc(C(=O)NC[C@H](O)CN3CCc4ccccc4C3)ncn2)CC1
IC50 (CCK-8; 72 h): > 100 µM

Cc1cc(NS(=O)(=O)c2ccc(NC(=O)/C(C#N)=C/c3ccc(N4CCOCC4)cc3)cc2)no1
IC50 (MTT; 48 h): 83.3 µM

Cc1ccc(S(=O)(=O)n2cc(/C=N/NC(=O)Cc3ccccc3C(F)(F)F)c3ccccc32)cc1
IC50 (MTT; 48 h): 20.1 µM

COc1cccc(NC(=S)N/N=C/c2cccc3cc4ccccc4nc23)c1
IC50 (MTT; 48 h): > 50 µM

C[C@H]1[C@H](C)CC[C@]2(C)CC[C@]3(C)C(=CC(=O)[C@@H]4[C@@]5(C)CC[C@@H](O)[C@](C)(C(=O)NCc6cn(-c7ccc(Cl)cc7)nn6)[C@@H]5CC[C@]43C)[C@H]12
IC50 (MTT; 24 h): 106 µM

Cc1ccc(S(=O)(=O)n2cc(/C=N/NC(=O)c3ccc([N+](=O)[O-])cc3)c3ccccc32)cc1
IC50 (MTT; 48 h): 38.6 µM

CNC(=S)N/N=C/c1cccc2cc3ccccc3nc12
IC50 (MTT; 48 h): 18.9 µM

CC(C)=CCc1ncc(/C=C2\NC(=O)[C@H](C(C)C)NC2=O)[nH]1
IC50 (SRB): > 15 µM

Cc1ccc(S(=O)(=O)n2cc(/C=N/NC(=O)c3cccnc3)c3ccccc32)cc1
IC50 (MTT; 48 h): 18.1 µM

O=c1[nH]cc(F)c(=O)[nH]1
IC50 (MTT; 48 h): 12.2 µM

C[C@H]1[C@H](C)CC[C@]2(C)CC[C@]3(C)C(=CC(=O)[C@@H]4[C@@]5(C)CC[C@@H](O)[C@](C)(C(=O)NCc6cn(-c7cccc(Br)c7)nn6)[C@@H]5CC[C@]43C)[C@H]12
IC50 (MTT; 24 h): 61.5 µM

COc1ccccc1/C=N/N=C1\C(=O)Nc2ccccc21
IC50 (MTT; 48 h): 26.3 µg/mL

C=CC(C)(C)c1[nH]cnc1/C=C1/NC(=O)[C@H](C(C)C)NC1=O
IC50 (SRB): > 15 µM

Nc1ccn([C@@H]2O[C@H](CO)[C@@H](O)C2(F)F)c(=O)n1
IC50 (MTT; 24 h): 7.1 µg/mL

CC(C)[C@@H]1NC(=O)/C(=C/c2cnc[nH]2)NC1=O
IC50 (SRB): > 15 µM

Cc1ccc(S(=O)(=O)n2cc(/C=N/NC(=O)c3ccccc3Br)c3ccccc32)cc1
IC50 (MTT; 48 h): 29.4 µM
